Experimental findings from PubChem BioAssay are described below.

Calls of active or inactive are those of the source.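 The calls were made as follows, unless noted: active = compounds giving at least 50% inhibition in the cell-based MKP-3 phosphatase rescue imaging test; inactive = the rest.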

A short description of assay [1]: inhibitors of TNFa-induced NFkB p65 translocation, primary screen, imaging, HUVEC, MLSMR starter and 10KST1 sets (AID 438;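 active = inhibition above 20% together with a positive visual image hit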;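 also: compound added about 3h40 before a 20 min TNFalpha stimulation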;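 as to inhibition: signal is the nuclear over cytoplasmic p65 intensity ratio per well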). Particulars: HUVEC TNFa-induced p65 nuclear translocation; cell count: measured here: nuclei count (cytotoxicity indicator), at 2.08 µM; inhibition: at 2 µM, stronger effect = higher value, 0% TNFa-plus-vehicle, 100% no-TNFa wells.
Assay [2] in a line: inhibitors of E-selectin induction by TNFa, primary screen, imaging, HUVEC, immunofluorescence, MLSMR starter and 10KST1 sets (AID 487;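 active = visually confirmed hit in the image check and inhibition above 20%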;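 as to inhibition: signal is fraction of cell area covered by stained E-selectin grains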;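 as to nuclei count: 100% = median nuclei count of all wells on the same plate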). The note with it: HUVEC TNFalpha-induced E-selectin immunofluorescence imaging, at 2 µM; inhibition: stronger effect = higher value; nuclei count: measured here: cell number, toxicity.
Assay [3] in a line: DUSP6 inhibitors restoring Erk phosphorylation by chemical complementation, primary imaging in DUSP6-transfected HeLa (AID 609).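 As to inhibition: phospho-Erk level distribution per well compared with pooled transfected vehicle control wells.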 Particulars: HeLa MKP-3 transfected, phospho-Erk imaging KS statistic, at 10 µM, cells stimulated with TPA for 15 min.
In assay [4] the target is Dual specificity protein phosphatase 6 (Homo sapiens) (UniProt Q16828). The assay is described as above. The note with it: HeLa MKP-3 transfected, phospho-Erk imaging KS statistic; at 10 µM; stronger effect = higher value; cells stimulated with TPA for 15 min.
Chain of Dual specificity protein phosphatase 6 (Homo sapiens) (Q16828 whole entry, looked up): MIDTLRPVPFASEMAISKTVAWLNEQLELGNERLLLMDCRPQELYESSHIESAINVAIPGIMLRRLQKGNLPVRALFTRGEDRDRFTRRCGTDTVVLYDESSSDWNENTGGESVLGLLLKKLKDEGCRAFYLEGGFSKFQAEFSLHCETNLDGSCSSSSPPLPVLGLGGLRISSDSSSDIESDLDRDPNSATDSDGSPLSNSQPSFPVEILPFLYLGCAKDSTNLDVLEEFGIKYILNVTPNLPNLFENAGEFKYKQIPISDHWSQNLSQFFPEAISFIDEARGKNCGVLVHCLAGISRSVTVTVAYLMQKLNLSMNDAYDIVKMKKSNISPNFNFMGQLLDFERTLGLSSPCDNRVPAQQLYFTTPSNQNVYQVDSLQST
Assay [5] addresses Voltage-gated potassium channel subunit beta-2 (Rattus norvegicus) (UniProt P62483). Put plainly: KvBeta enzyme negative modulators, primary screen, biochemical, NADPH fluorescence (AID 622;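 active = fluorescence slope higher than the sample average by over 3 SD, cut at about -0.22 in these data, passing the limit was not always enough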;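 also: slope of raw intensity against log time taken from 70 to 1610 s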). Particulars: recombinant KvBeta, 4-cyanobenzaldehyde reduction, at 10 µM, stronger effect = higher value.
Assay [6] has the same target. Description: KvBeta positive modulators, primary screen, biochemical, NADPH fluorescence (AID 623;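 active = NADPH fluorescence slope more negative than the mean of all samples by about 3 SD, 99.7% confidence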;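 also: fluorescence intensity change per second fitted from 20 to 320 s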). Particulars: Recombinant KvBeta, NADPH fluorescence decrease slope, 10 min; at 10 µM; stronger effect = lower value.
Assay [7] has as its target Muscarinic acetylcholine receptor M4 (Homo sapiens) (UniProt P08173). Description: compounds altering M4/GIRK thallium flux, either direction, primary screen, M4 allosteric agonist project, cell-based, HEK293 M4/GIRK, BTC-AM (AID 625;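 active = fluorescence slope after compound addition differing from the mean of all tested samples at 99.7% confidence, mostly higher but some lower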;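 also: thallium influx through GIRK channels coupled to M4 in HEK293 cells with BTC-AM dye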). The note with it: at 10 µM, actives lie on both sides. Summed up:
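Material: M4/GIRK1/GIRK2 stable HEK293 cell line. Medium: pH 7.3 thallium assay buffer. Dosing: single compound concentration, 10 µM final. Schedule: 1 h dye loading, 2 min kinetic read. Measured by: kinetic fluorescence with BTC-AM dye. Read-out: post-addition slope, 15–24 s, of baseline-normalized fluorescence. Benchmarks: carbachol and DMSO controls.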

Assay [8] is described as follows: inhibitors of larval lipid processing in zebrafish, primary screen, whole organism, PED6 fluorescence, gall bladder and intestine (AID 686;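 active = a full or partial loss of lipid-probe fluorescence in the fish gall bladder, intestine or both, judged by eye; inactive = no fluorescence loss, or compound toxic to the fish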;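 also: larvae 5 to 7 days old with five fish per well; signal comes from phospholipase A2 cleavage of quenched PED6 carried via bile; overnight exposure to compound and PED6 before scoring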). The note with it: Zebrafish larvae PED6 lipid processing, fluorescence scoring; screened at 20 µM (by protocol). Summed up:
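System: live zebrafish larvae aged 5-7 days, whole organism; measure: graded gall bladder and intestinal fluorescence inhibition per well; incubation: overnight exposure; reagent: ingested quenched lipid PED6 at 100 nM; signal: By-eye fluorescence microscopy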

The nature of assay [9]: inhibitors of Chlamydomonas gravitaxis, primary screen, whole organism, Chlamydomonas reinhardtii, WT vs cilia-less mutant, absorbance, 96-well (AID 463189;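 active = inhibition at or above 50% relative to wild type and mutant plate controls; inactive = inhibition below 50%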;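 also: 0% = wild type cc124 cells in DMSO and 100% = ciliumless bld1 mutant cells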). Particulars: OD600 absorbance, 2 days, at 10 µM, stronger effect = higher value.
[10] abbreviates: measured here: cell density z-score.
Setting [11] is: measured here: nuclear c-Myc green intensity z-score.
[12] abbreviates: measured here: nuclear pErk red intensity z-score, stronger effect = higher value.

Chain of Muscarinic acetylcholine receptor M4 (Homo sapiens) (P08173 whole entry, looked up): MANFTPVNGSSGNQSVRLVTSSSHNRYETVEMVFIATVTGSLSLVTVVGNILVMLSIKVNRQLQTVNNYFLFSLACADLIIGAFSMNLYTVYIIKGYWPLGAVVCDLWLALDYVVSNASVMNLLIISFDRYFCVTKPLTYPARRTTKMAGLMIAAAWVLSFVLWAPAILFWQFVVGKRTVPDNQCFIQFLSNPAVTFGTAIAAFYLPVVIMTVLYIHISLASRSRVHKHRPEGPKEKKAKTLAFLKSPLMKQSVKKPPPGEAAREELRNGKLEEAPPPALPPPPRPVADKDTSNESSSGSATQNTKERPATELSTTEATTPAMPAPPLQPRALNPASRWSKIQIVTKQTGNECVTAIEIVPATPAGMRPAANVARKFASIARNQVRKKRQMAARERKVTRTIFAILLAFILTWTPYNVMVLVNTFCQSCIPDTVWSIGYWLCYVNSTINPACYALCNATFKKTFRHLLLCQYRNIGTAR
Chain of Voltage-gated potassium channel subunit beta-2 (Rattus norvegicus) (P62483 whole entry, looked up): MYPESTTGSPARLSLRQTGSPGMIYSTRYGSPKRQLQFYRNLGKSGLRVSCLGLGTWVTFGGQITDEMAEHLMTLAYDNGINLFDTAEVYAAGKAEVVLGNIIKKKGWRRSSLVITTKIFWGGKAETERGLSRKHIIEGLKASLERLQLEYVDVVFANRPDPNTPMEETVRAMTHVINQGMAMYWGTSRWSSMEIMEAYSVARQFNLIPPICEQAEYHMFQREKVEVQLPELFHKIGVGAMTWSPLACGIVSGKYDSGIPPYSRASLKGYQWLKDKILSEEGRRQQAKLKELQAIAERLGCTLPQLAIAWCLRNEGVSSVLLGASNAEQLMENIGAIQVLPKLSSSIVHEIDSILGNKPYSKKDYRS

By inhibition is commonly meant the drop in the measured response relative to a control, in per cent. Regarding `O=C(COc1ccc(-c2nnc(N3CCCCC3)c3ccccc23)cc1)N1CCCCC1`, the cell count in assay [1] amounted to 373. Moreover, the inhibition is 1.4% (inactive) in assay [1], -58.5% (inactive) in [2], 5.65% (inactive) in assay [4] and 34.6% (inactive) in assay [9]. Moreover, the nuclei count in assay [2] is 89.7%. Moreover, the results for the z-score in assay [3] (setting [10]), in [3] (setting [11]) and in [3] (setting [12]) were 0.333, -0.404 and 1.13, respectively. The fluorescence slope in assay [5] was -0.487 (inactive); in assay [7] it was 0.00419 (inactive). In assay [6], the NADPH fluorescence slope is 2e-05 (inactive). In addition, the result in assay [8] was inactive.

As to `C=C(C)CSc1nc(N)c2c3c(sc2n1)CCC3`, in [1], the cell count is 394. In addition, the inhibition was -3.4% (inactive) in assay [1], 2.9% (inactive) in assay [2], 5.42% (inactive) in [4] and -7.33% (inactive) in assay [9]. In assay [2], this compound gave a nuclei count of 149%. For the same compound, the results for the z-score in [3] (setting [10]), in assay [3] (setting [11]) and in [3] (setting [12]) were -1.07, 1.64 and -0.412, respectively. In addition, the fluorescence slope in [5] was -0.451 (inactive); in assay [7], 0.00788 (inactive). For the same compound, the NADPH fluorescence slope in assay [6] is -0.000115 (inactive). Further, the compound was called inactive in [8].

Take `COC(=O)c1[nH]c2ccc(Cl)cc2c1NC(=O)C1CC1`: the cell count in assay [1] was found to be 489. The inhibition is -0.3% (inactive) in assay [1], -43.6% (inactive) in assay [2], -4.59% (inactive) in assay [4] and -10.7% (inactive) in assay [9]. The same compound showed a nuclei count in assay [2] of 120%. In addition, the z-score is -0.422 in assay [3] (setting [10]), -0.0225 in [3] (setting [11]) and -0.572 in [3] (setting [12]). For the same compound, the values for the fluorescence slope in [5] and in [7] were -0.451 (inactive) and 0.00568 (inactive), respectively. The NADPH fluorescence slope in assay [6] is -5.4e-05 (inactive). In addition, the result in assay [8] was inactive.

In the case of `COc1cc(/C=N/n2nnnc2N)ccc1O`, the cell count in assay [1] stood at 594. Further, the inhibition was -13% (inactive) in [1], -19.6% (inactive) in assay [2], 17.7% (inactive) in assay [4] and 14% (inactive) in assay [9]. In assay [2], this compound registered a nuclei count of 150%. Further, the z-score in assay [3] (setting [10]) is 0.109; in [3] (setting [11]), -0.705; in assay [3] (setting [12]), -0.571. Also, the fluorescence slope is -0.448 (inactive) in assay [5] and 0.00627 (inactive) in assay [7]. In addition, in assay [6], the NADPH fluorescence slope was -0.000221 (inactive). Also, the call in assay [8] was inactive.

Consider `CCN1CCc2c(C#N)c(N3CCCCC3)nc(N3CCOCC3)c2C1`, for which the cell count in assay [1] was found to be 567. Also, the inhibition in [1] is -7.1% (inactive); in assay [2], -95.8% (inactive); in assay [4], -2.09% (inactive); in assay [9], 20.3% (inactive). The same compound came in with a nuclei count in [2] of 149%. Further, the z-score in assay [3] (setting [10]) is 0.15; in assay [3] (setting [11]) it was -1.22; in assay [3] (setting [12]), 1.09. Moreover, the values for the fluorescence slope in [5] and in assay [7] were -0.46 (inactive) and 0.00491 (inactive), respectively. Besides, in assay [6], the NADPH fluorescence slope was -7.6e-05 (inactive). In addition, in assay [8], the result was inactive.

Regarding `Cc1ccc(-n2ncc3c(NCc4ccc5c(c4)OCO5)ncnc32)c(C)c1`, the cell count in [1] is 543. For the same compound, the inhibition is -12.5% (inactive) in [1], -35.3% (inactive) in assay [2], 11.4% (inactive) in [4] and 47.1% (inactive) in assay [9]. In assay [2], the nuclei count stood at 135%. Further, the z-score in [3] (setting [10]) was -0.519; in [3] (setting [11]), 1.64; in [3] (setting [12]), -0.848. The fluorescence slope in assay [5] was -0.376 (inactive); in assay [7], 0.0052 (inactive). For the same compound, in assay [6], the NADPH fluorescence slope was 4.1e-06 (inactive). The outcome in assay [8] was inactive.

On to `CCCCC(=O)C1CCN(Cc2ccccc2)CC1`, for which, in [1], the cell count was determined as 371. Also, the inhibition in assay [1] was -0.5% (inactive); in assay [2], 19.3% (inactive); in assay [4], -0.584% (inactive); in [9], 126% (active). For the same compound, the nuclei count in [2] worked out at 177%. Besides, the z-score was found to be 0.378 in assay [3] (setting [10]), 0.471 in assay [3] (setting [11]) and 0.337 in [3] (setting [12]). Further, the results for the fluorescence slope in assay [5] and in assay [7] were -0.469 (inactive) and 0.00375 (inactive), respectively. For the same compound, the NADPH fluorescence slope in assay [6] is -0.000111 (inactive). Besides, in [8], the outcome is “inactive; toxic”.

Regarding `Cc1cccc(-c2nnc3n2N=C(c2ccccc2)CS3)c1`, in [1], the cell count is 713. For the same compound, the inhibition is 6.8% (inactive) in [1], -55.5% (inactive) in assay [2], 16.8% (inactive) in [4] and 44.7% (inactive) in [9]. This compound also came in with a nuclei count in [2] of 169%. Moreover, the z-score was 0.462 in assay [3] (setting [10]), -0.93 in assay [3] (setting [11]) and 1.32 in assay [3] (setting [12]). The values for the fluorescence slope in assay [5] and in assay [7] were -0.415 (inactive) and 0.00492 (inactive), respectively. Further, the NADPH fluorescence slope in assay [6] was -6.7e-05 (inactive). In addition, in [8], the compound was called inactive.

Consider `CCOC(=O)C1=C(C)NC(=O)C1CC(=O)Nc1ccccc1` (centres undefined), for which the cell count in [1] turned out to be 377. The inhibition was -4.8% (inactive) in assay [1], -73.4% (inactive) in assay [2], 3.42% (inactive) in assay [4] and -5.87% (inactive) in assay [9]. Also, the nuclei count in [2] was 139%. For the same compound, the z-score in [3] (setting [10]) is -0.173; in assay [3] (setting [11]), 0.561; in [3] (setting [12]), 0.408. Also, the fluorescence slope in assay [5] is -0.443 (inactive); in assay [7], 0.00567 (inactive). For the same compound, the NADPH fluorescence slope in assay [6] was -0.000122 (inactive). Moreover, the compound was called inactive in assay [8].

On to `Nc1nnnn1/N=C/c1ccco1`, for which the cell count in assay [1] is 510. The inhibition in [1] was -4% (inactive); in [2], -8.3% (inactive); in assay [4], 11% (inactive); in assay [9], -6.14% (inactive). Also, in assay [2], the nuclei count is 90.4%. Further, the z-score in assay [3] (setting [10]) was 0.476; in assay [3] (setting [11]), 0.245; in assay [3] (setting [12]), -0.718. Moreover, the fluorescence slope in assay [5] is -0.502 (inactive); in assay [7], 0.00713 (inactive). For the same compound, in assay [6], the NADPH fluorescence slope is -4.9e-05 (inactive). In assay [8], the compound was classed as inactive.

`Cc1cc(=O)n2[nH]c(N3C(=O)CCC3=O)nc2n1`: the cell count in assay [1] amounted to 527. For the same compound, the inhibition was -1.3% (inactive) in [1], 47.3% (inactive) in assay [2], -5.95% (inactive) in assay [4] and 4.51% (inactive) in [9]. This compound had a nuclei count in assay [2] of 172%. The z-score is -0.749 in assay [3] (setting [10]), -0.115 in [3] (setting [11]) and 1.44 in assay [3] (setting [12]). Moreover, the fluorescence slope is -0.397 (inactive) in assay [5] and 0.00594 (inactive) in [7]. In assay [6], the NADPH fluorescence slope is -2.7e-05 (inactive). Also, the result in [8] was inactive.

Turning to `CC1(C)Cc2[nH]c(=S)c(C#N)cc2CO1`, the cell count in assay [1] worked out at 531. The inhibition in assay [1] was -11.7% (inactive); in assay [2], -90.9% (inactive); in [4] it was -5.81% (inactive); in assay [9], -14% (inactive). Further, the nuclei count in assay [2] was determined as 118%. Besides, the results for the z-score in [3] (setting [10]), in assay [3] (setting [11]) and in assay [3] (setting [12]) were 0.165, 0.751 and -0.483, respectively. Also, the fluorescence slope was -0.459 (inactive) in assay [5] and 0.0062 (inactive) in [7]. Also, the NADPH fluorescence slope in assay [6] was -0.000113 (inactive). The compound was called inactive in assay [8].

Regarding `O=C(c1ccccc1)c1cc(-c2ccccc2)on1`, the cell count in [1] was found to be 589. In addition, the inhibition was -3.4% (inactive) in assay [1], -39.7% (inactive) in [2], -13.3% (inactive) in assay [4] and -6.04% (inactive) in assay [9]. In assay [2], this compound came in with a nuclei count of 118%. Besides, the values for the z-score in assay [3] (setting [10]), in assay [3] (setting [11]) and in assay [3] (setting [12]) were -0.313, -0.603 and 0.519, respectively. In addition, the fluorescence slope was -0.41 (inactive) in [5] and 0.00548 (inactive) in assay [7]. The NADPH fluorescence slope in assay [6] was -7.5e-05 (inactive). The outcome in [8] was inactive.
